Reference: ChEMBL document CHEMBL4033712, “Synthesis and biological evaluation of new C-12(α/β)-(N-) sulfamoyl-phenylamino-14-deoxy-andrographolide derivatives as potent anti-cancer agents” (Bioorg Med Chem Lett, 2017)

What was measured:
Assay type in all cases: functional
SK-MEL-28 = test: Growth inhibition of human SK-MEL-28 cells incubated for 48 hrs by sulforhodamine B assay; conditions: SK-MEL-28, 48 h
Outline: (§1)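 NCI 60 human tumour cell line panel, five-dose study at 0.01, 0.1, 1, 10 and 100 µM, 48 h incubation. Sulforhodamine B protein-binding dye end point. GI50 (50% decrease in net cell growth), TGI (total growth inhibition) and LC50 (net 50% loss of initial cells) read from log concentration versus % growth inhibition curves.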

NCI/ADR-RES = test: Growth inhibition of human NCI/ADR-RES cells incubated for 48 hrs by sulforhodamine B assay
Outline: (§2)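 NCI-60 five-dose screen at 0.01, 0.1, 1, 10 and 100 µM, 48 h incubation, sulforhodamine B end point. GI50 (50% decrease in net growth), TGI (total growth inhibition) and LC50 (net 50% loss of initial cells) taken from log concentration versus % growth inhibition curves.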

DU-145 = test: Growth inhibition of human DU145 cells incubated for 48 hrs by sulforhodamine B assay; conditions: DU-145, 48 h; outline: as §2
NCI-H522 = test: Growth inhibition of human NCI-H522 cells incubated for 48 hrs by sulforhodamine B assay; conditions: NCI-H522, 48 h; outline: as §2
HOP-62 = test: Growth inhibition of human HOP62 cells incubated for 48 hrs by sulforhodamine B assay; conditions: HOP-62, 48 h; outline: as §2
SK-OV-3 = test: Growth inhibition of human SKOV3 cells incubated for 48 hrs by sulforhodamine B assay; conditions: SK-OV-3, 48 h; outline: as §1
HCC 2998 = test: Growth inhibition of human HCC2998 cells incubated for 48 hrs by sulforhodamine B assay; conditions: HCC 2998, 48 h; outline: as §2
SF-295 = test: Growth inhibition of human SF295 cells incubated for 48 hrs by sulforhodamine B assay; conditions: SF-295, 48 h; outline: as §1
SW-620 = test: Growth inhibition of human SW620 cells incubated for 48 hrs by sulforhodamine B assay; conditions: SW-620, 48 h; outline: as §1
K562 = test: Growth inhibition of human K562 cells incubated for 48 hrs by sulforhodamine B assay; conditions: K562, 48 h; outline: as §2
HL-60(TB) = test: Growth inhibition of human HL-60(TB) cells incubated for 48 hrs by sulforhodamine B assay; conditions: HL-60, 48 h
Outline: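 NCI-60 five-dose screen at 0.01, 0.1, 1, 10 and 100 µM for 48 h, sulforhodamine B read-out. GI50 taken from log concentration versus % growth inhibition curves as the concentration giving 50% decrease in net cell growth.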

HCT-116 = test: Growth inhibition of human HCT116 cells incubated for 48 hrs by sulforhodamine B assay; conditions: HCT-116, 48 h; outline: as §2
U-251 = test: Growth inhibition of human U251 cells incubated for 48 hrs by sulforhodamine B assay; conditions: U-251, 48 h; outline: as §1
CAKI-1 = test: Growth inhibition of human Caki1 cells incubated for 48 hrs by sulforhodamine B assay; conditions: CAKI-1, 48 h; outline: as §2
MOLT-4 = test: Growth inhibition of human MOLT4 cells incubated for 48 hrs by sulforhodamine B assay; conditions: MOLT-4, 48 h; outline: as §2
A549 = test: Growth inhibition of human A549/ATCC cells incubated for 48 hrs by sulforhodamine B assay; conditions: A549, 48 h; outline: as §2
SR = test: Growth inhibition of human SR cells incubated for 48 hrs by sulforhodamine B assay; outline: as §1
SK-MEL-2 = test: Growth inhibition of human SK-MEL-2 cells incubated for 48 hrs by sulforhodamine B assay; conditions: SK-MEL-2, 48 h; outline: as §1
NCI-H226 = test: Growth inhibition of human NCI-H226 cells incubated for 48 hrs by sulforhodamine B assay; conditions: NCI-H226, 48 h; outline: as §2
MDA-MB-435 = test: Growth inhibition of human MDA-MB-435 cells incubated for 48 hrs by sulforhodamine B assay; conditions: MDA-MB-435, 48 h; outline: as §2
CCRF-CEM = test: Growth inhibition of human CCRF-CEM cells incubated for 48 hrs by sulforhodamine B assay; outline: as §2
NCI-H460 = test: Growth inhibition of human NCI-H460 cells incubated for 48 hrs by sulforhodamine B assay; conditions: NCI-H460, 48 h; outline: as §2
T47D = test: Growth inhibition of human T47D cells incubated for 48 hrs by sulforhodamine B assay; outline: as §1
LOX IMVI = test: Growth inhibition of human LOXIMVI cells incubated for 48 hrs by sulforhodamine B assay; outline: as §2
MCF7 = test: Growth inhibition of human MCF7 cells incubated for 48 hrs by sulforhodamine B assay; conditions: MCF7, 48 h; outline: as §2
OVCAR-3 = test: Growth inhibition of human OVCAR3 cells incubated for 48 hrs by sulforhodamine B assay; conditions: OVCAR-3, 48 h; outline: as §2
UACC-257 = test: Growth inhibition of human UACC257 cells incubated for 48 hrs by sulforhodamine B assay; conditions: UACC-257, 48 h; outline: as §1
SF-539 = test: Growth inhibition of human SF539 cells incubated for 48 hrs by sulforhodamine B assay; conditions: SF-539, 48 h; outline: as §1
[1] = read-out: LC50 (the source's name)

`C=C1CC[C@@H]2[C@](C)(COC(C)=O)[C@H](OC(C)=O)CC[C@@]2(C)[C@H]1CC(Nc1ccc(S(=O)(=O)Nc2ccc(Cl)nn2)cc1)C1=CCOC1=O` (some centres not stated) gave a GI50 (SK-MEL-28) of 1.68 µM, an LC50 (50% net cell kill) (SK-MEL-28) of 7.13 µM and a TGI (SK-MEL-28) of 3.46 µM. For the same molecule, the GI50 (NCI/ADR-RES) was 1.87 µM, the LC50 (concentration giving net 50% loss of initial cells) (NCI/ADR-RES) was greater than 100 µM and the TGI (NCI/ADR-RES) was 6.2 µM. For the same molecule, the GI50 (DU-145) was 1.7 µM, the TGI (DU-145) was 3.45 µM and the CC50 (DU-145; [1]) was 7.02 µM. The GI50 (NCI-H522) was 0.75 µM, the TGI (NCI-H522) was 2.1 µM and the CC50 (NCI-H522; [1]) was 4.82 µM. For the same molecule, the GI50 (HOP-62) was 1.46 µM, the TGI (HOP-62) was 2.99 µM and the CC50 (HOP-62; [1]) was 6.12 µM. It also gave a GI50 (SK-OV-3) of 4.05 µM, a TGI (SK-OV-3) of 12.3 µM and a CC50 (SK-OV-3; [1]) of 35 µM. The GI50 (HCC 2998) was 1.84 µM, the TGI (HCC 2998) was 3.86 µM and the CC50 (HCC 2998; [1]) was 8.08 µM. It also gave a GI50 (SF-295) of 3.28 µM, a TGI (SF-295) of 12.6 µM and a CC50 (SF-295; [1]) of 35.6 µM. The GI50 (SW-620) was 1.07 µM, the TGI (SW-620) was 2.8 µM and the CC50 (SW-620; [1]) was 7.34 µM. For the same molecule, the GI50 (K562) was 0.52 µM, the TGI (K562) was 5.19 µM and the CC50 (K562; [1]) was greater than 100 µM. For the same molecule, the GI50 (HL-60(TB)) was 1.32 µM, the TGI (HL-60(TB)) was 4.44 µM and the CC50 (HL-60(TB); [1]) was greater than 100 µM. The GI50 (HCT-116) was 1.08 µM, the TGI (HCT-116) was 2.32 µM and the CC50 (HCT-116; [1]) was 4.96 µM. It also gave a GI50 (U-251) of 1.68 µM, a TGI (U-251) of 3.05 µM and a CC50 (U-251; [1]) of 5.52 µM. It also gave a GI50 (CAKI-1) of 2.28 µM, a TGI (CAKI-1) of 100 µM and a CC50 (CAKI-1; [1]) of 31.7 µM. It also gave a GI50 (MOLT-4) of 1.96 µM, a TGI (MOLT-4) greater than 100 µM and a CC50 (MOLT-4; [1]) greater than 100 µM. The GI50 (A549) was 2.96 µM, the TGI (A549) was 10.7 µM and the CC50 (A549; [1]) was 40.9 µM. It also gave a GI50 (SR) of 1.35 µM, a TGI (SR) of 8.1 µM and a CC50 (SR; [1]) greater than 100 µM. The GI50 (SK-MEL-2) was 1.77 µM, the TGI (SK-MEL-2) was 3.99 µM and the CC50 (SK-MEL-2; [1]) was 8.97 µM. The GI50 (NCI-H226) was 1.67 µM, the TGI (NCI-H226) was 3.3 µM and the GI50 (MDA-MB-435) was 1.4 µM. The TGI (MDA-MB-435) was 3.17 µM, the CC50 (MDA-MB-435; [1]) was 7.16 µM and the GI50 (CCRF-CEM) was 0.46 µM. The TGI (CCRF-CEM) was 2.6 µM, the CC50 (CCRF-CEM; [1]) was greater than 100 µM and the GI50 (NCI-H460) was 2.03 µM. It also gave a TGI (NCI-H460) of 4.31 µM, a CC50 (NCI-H460; [1]) of 9.15 µM and a GI50 (T47D) of 1.51 µM. For the same molecule, the TGI (T47D) was 4.25 µM, the CC50 (T47D; [1]) was greater than 100 µM and the GI50 (LOX IMVI) was 0.29 µM. For the same molecule, the TGI (LOX IMVI) was 1.19 µM, the CC50 (LOX IMVI; [1]) was 4.17 µM and the GI50 (MCF7) was 0.78 µM. For the same molecule, the TGI (MCF7) was 2.9 µM, the GI50 (OVCAR-3) was 1.22 µM and the TGI (OVCAR-3) was 2.51 µM. For the same molecule, the CC50 (OVCAR-3; [1]) was 5.18 µM, the GI50 (UACC-257) was 1.67 µM and the TGI (UACC-257) was 3.89 µM. It also gave a CC50 (UACC-257; [1]) of 9.03 µM, a GI50 (SF-539) of 1.23 µM and a TGI (SF-539) of 2.63 µM. The CC50 (SF-539; [1]) was 5.62 µM.
